Compound activity (PubChem)
TRPN1 ag: agonists of zebrafish TRPN1 channel | AID 1424 | activation, % at 3 µM | HEK293 zebrafish TRPN1-YFP, Fluo-8 calcium fluorescence; 100% = response to 87 µM carbachol | hit rate 0.18% among 220,000;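 active = activation above its plate's cutoff, the mean activation of test wells on that plate plus 3 SD, cut at about 19% in these data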;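 also: 0% = DMSO alone and 100% = 87 µM carbachol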
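Material: zebrafish TRPN1-YFP in HEK293 cells; Doses: single test compound dose, 3 µM nominal, 0.3% DMSO; Timing: dye loading 1 h at 37 °C, then 30 min room temperature; Technique: intracellular calcium fluorescence with Fluo-8; Benchmarks: high carbachol 87 µM, low DMSO alone.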
OXTR potentiator: potentiators of human oxytocin receptor. P30559. CHO-OTR cells, Fluo-8 calcium fluorescence, potentiator mode; 0% = oxytocin EC15, 100% = EC100. activation, % at 3 µM. hit rate 0.061% among 320,000. AID 2445;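 active = activation above that plate's cutoff, the mean activation of tested compounds plus 3 SD, cut at about 6.6% in these data, passing the limit was not always enough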;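 also: 100% uses oxytocin at 75 nM as the full agonist control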
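Material: CHO-OTR cells, human receptor; compound dosing: single dose, 3.0 µM nominal final compound concentration; schedule: 6 min compound pre-incubation at room temperature, 100 s kinetic read; measured by: kinetic Fluo-8 calcium fluorescence; read-out basis: % activation vs EC15 and EC100 oxytocin; controls: EC15 oxytocin alone as 0%, 75 nM oxytocin as 100%; replicates: singlicate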
TRPML3 ag: agonists of human TRPML3 channel. hit rate 0.29% among 220,000. HEK293 TRPML3-YFP, Fluo-8 calcium fluorescence; 100% = the carbachol control signal. activation, % at 3 µM. Q8TDD5;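 active = activation above its plate's cutoff, the mean activation of the plate's test wells plus 3 SD, cut at about 12% in these data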;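 also: 0% = DMSO only wells and 100% = carbachol wells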
Target sequence (Q8TDD5 whole entry, looked up): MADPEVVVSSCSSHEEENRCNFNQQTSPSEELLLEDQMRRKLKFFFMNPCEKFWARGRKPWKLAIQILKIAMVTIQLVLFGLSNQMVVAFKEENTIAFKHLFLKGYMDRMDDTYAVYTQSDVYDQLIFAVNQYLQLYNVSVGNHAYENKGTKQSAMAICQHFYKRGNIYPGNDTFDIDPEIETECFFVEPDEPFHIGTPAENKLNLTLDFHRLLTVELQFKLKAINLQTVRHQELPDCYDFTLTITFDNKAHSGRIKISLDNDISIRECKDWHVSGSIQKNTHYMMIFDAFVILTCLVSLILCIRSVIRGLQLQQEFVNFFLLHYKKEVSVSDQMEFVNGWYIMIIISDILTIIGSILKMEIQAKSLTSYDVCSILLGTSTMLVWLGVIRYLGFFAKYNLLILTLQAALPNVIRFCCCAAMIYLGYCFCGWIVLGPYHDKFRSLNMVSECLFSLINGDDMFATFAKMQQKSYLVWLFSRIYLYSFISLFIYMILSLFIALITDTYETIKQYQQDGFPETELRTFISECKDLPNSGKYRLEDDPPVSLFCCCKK
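Material: HEK293 cells stably carrying human TRPML3-YFP; compound dosing: single dose, 3 µM final nominal compound, 0.3% DMSO final; incubation: 1-h 37 °C dye load, 5-s basal, 120-s post-compound reads; technique: Fluo-8 intracellular calcium fluorescence, excitation 470-495 nm, emission 515-575 nm; read-out basis: percent activation from peak-to-basal fluorescence ratio, scaled between DMSO and carbachol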
OXTR ag: activates the human oxytocin receptor | P30559 | CHO-OTR cells, Fluo-8 calcium fluorescence; normalized: DMSO 0%, oxytocin 100% | hit rate 0.32% among 320,000 | activation, % at 3 µM;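 active = activation above the mean of all tested compounds plus 3 SD, cutoff set per screening run, cut at about 20% in these data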;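 also: peak over basal fluorescence ratio from a 100 s FLIPR kinetic read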
V1R ag counter: activates human V1a receptor in oxytocin agonist counter-screen; P37288; CHO-V1R cells, Fluo-8 calcium fluorescence, agonist mode; 0% DMSO, 100% 3 nM vasopressin; activation, % at 3 µM; hit rate 0.25% among 320,000; AID 2797;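 active = activation above the mean activation of all tested compounds plus 3 SD, per screening run, cut at about 20% in these data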;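 also: signal is peak over basal fluorescence ratio across a 100 second FLIPR read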
TRPN1 ag 2: counter-screen for TRPML3 agonists: agonists of zebrafish TRPN1 channel; hit rate 10% among 310; AID 1525; activation, % at 3 µM; shares compounds with TRPML3 ag; HEK293 zebrafish TRPN1-YFP, Fluo-8 calcium fluorescence; scaled: carbachol wells 100%, DMSO wells 0%;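 active = mean activation over replicates above a set limit taken from the earlier TRPN1 channel primary screen, cut at about 19% in these data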;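 also: 100% = carbachol and 0% = 0.3% DMSO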
TRPML3 ag conf: human TRPML3 agonism, confirmation; shares compounds with TRPML3 ag; HEK293 TRPML3-YFP, Fluo-8 calcium fluorescence; 100% set by carbachol, 0% by DMSO; activation, % at 3 µM; hit rate 80% among 310;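 active = activation above a set limit derived from the earlier primary screen, cut at about 12% in these data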
OXTR ag confirm: human OXTR agonism, confirmation; shares compounds with OXTR ag; CHO-OTR cells, Fluo-8 calcium fluorescence, agonist; activation, % at 3 µM; hit rate 20% among 390;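 active = mean activation above about 20% derived from the earlier single-dose screen, limit read from the data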;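 also: peak over minimum fluorescence ratio per well during a 100 second FLIPR read; 0% = DMSO alone and 100% = oxytocin high control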
V1R ag counter 3x: activates V1a receptor in oxytocin agonist counter-screen | CHO-V1R cells, Fluo-8 calcium fluorescence | hit rate 10% among 390 | AID 434991 | activation, % at 3 µM | shares compounds with OXTR ag;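 active = mean activation over triplicate exceeds the hit threshold set in the earlier primary screen, cut at about 20% in these data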;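 also: peak over basal fluorescence ratio within a 100 second read; 0% = DMSO alone and 100% = 3 nM vasopressin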
V1R ag confirm: confirmation of human vasopressin V1a receptor agonists. activation, % at 3 µM. CHO-V1R cells, Fluo-8 calcium fluorescence, agonist. hit rate 20% among 180. shares compounds with V1R ag counter;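 active = average activation exceeds primary screen hit cutoff, cut at about 21% in these data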;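 also: peak over basal fluorescence ratio during a 100 s FLIPR read; 0% = DMSO only wells and 100% = 3 nM vasopressin wells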
OXTR ag counter: counter-screen for V1a receptor agonists: oxytocin receptor agonists; shares compounds with V1R ag counter; AID 434969; CHO-OTR cells, Fluo-8 calcium fluorescence, agonist; hit rate 10% among 180; activation, % at 3 µM;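 active = mean activation over three repeats above the cutoff from the earlier oxytocin receptor agonist screen, cut at about 20% in these data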;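 also: peak over minimum fluorescence ratio within a 100 second FLIPR read; 0% = DMSO only wells and 100% = oxytocin high control wells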
* = called active by the depositor; . = not tested or not shown. This is a sample that favours compounds with a hit; in the whole collection about 0.55% have one here.

SMILES	TRPN1 ag	OXTR potentiator	TRPML3 ag	OXTR ag	V1R ag counter	TRPN1 ag 2	TRPML3 ag conf	others
NS(=O)(=O)c1ccc(CCNCc2cc(Cl)ccc2OCc2ccccc2)cc1	.	-23.0	.	22.0*	17.4	.	.	OXTR ag confirm=8.3;V1R ag counter 3x=8.3
CCOc1ccccc1NC(=O)C1CCN(c2ccc(S(=O)(=O)N3CCCC3)cc2)CC1	0.5	-5.6	20.3*	0.2	0.4	1.4	20.2*
COc1ccc(C2SCCN2C(=S)Nc2ccc(F)cc2)cc1 (stereo not given)	3.0	-7.9	1.1	3.4	2.0	.	.
Cc1ccc(S(=O)(=O)N(CC(=O)N2CCCCC2)c2cccc(C)c2)cc1	0.5	-7.6	126.9*	-1.0	-1.2	2.2	138.5*
Cn1/c(=N\NC(=O)c2ccccc2Cl)sc2ccccc21	-0.8	3.9	0.6	-0.9	-0.9	.	.
CC1=C(C(=O)OC2CCC(C)CC2)C(c2ccc(O)c([N+](=O)[O-])c2)NC(=O)N1 (stereo not given)	.	-1.7	.	-1.1	-0.1	.	.
Cc1ccc(/C(N)=N/OC(=O)CN(C)S(=O)(=O)c2ccc(C)cc2)cc1	.	-8.4	.	-0.3	3.9	.	.
CCCC(=O)c1ccc(N2CCN(C(=O)c3ccccc3Br)CC2)c(F)c1	6.9	-19.5	3.6	19.6*	8.3	.	.	OXTR ag confirm=5.7;V1R ag counter 3x=7.2
O=c1[nH]ncn1-c1ccccc1	0.7	-9.7	1.1	1.2	0.7	.	.
Cc1cc(N2CCOCC2)nc(NCc2ccccc2)n1	14.4	-12.0	15.9*	15.7	10.3	20.7*	15.2*
CC1CCN(C(=O)C2CCN(S(=O)(=O)c3cnc[nH]3)CC2)CC1	-0.8	-3.9	0.3	3.6	2.7	.	.
CCN(CC)c1ccc2cc(-c3nc4ccccc4n3C)c(=O)oc2c1	7.4	-12.1	2.5	16.6	17.9	.	.
Cc1ccc(S(=O)(=O)c2nnn3c2nc(NC2CCN(Cc4ccccc4)CC2)c2ccccc23)cc1C	.	-10.4	.	20.3*	-0.4	.	.	OXTR ag confirm=-0.6;V1R ag counter 3x=-0.2
NS(=O)(=O)c1ccc(CCNC(=O)Cc2cccs2)cc1	.	-4.8	.	0.1	0.9	.	.
Cc1noc(C)c1COC(=O)c1cccc(S(=O)(=O)N2CCCCCC2)c1	10.8	-8.0	13.0*	8.6	6.1	6.4	17.8*
CC(C)c1nc2cc(C(=O)N3CCN(c4cnccn4)CC3)ccc2o1	.	5.7	.	0.5	0.3	.	.
C[C@H](CO)N1C[C@H](C)[C@@H](CN(C)C(=O)Nc2ccccc2)Oc2ccc(NC(=O)CCC(F)(F)F)cc2C1=O	.	-3.3	.	0.6	-0.6	.	.
COc1cc(C(=O)NC(=S)NNC(=O)[C@H]2C[C@@H]2c2ccccc2)cc(OC)c1OC	11.2	-16.2	13.9*	27.6*	10.4	25.1*	32.6*	OXTR ag confirm=12.1;V1R ag counter 3x=19.4
O=C1c2cccc3c(N4CCCCC4)ccc(c23)C(=O)N1CCO	8.2	-24.6	12.8*	15.7	22.3*	18.2	10.3	V1R ag confirm=31.7*;OXTR ag counter=18.5
COc1cc(NC(=O)Cc2nn(C)c(=O)c3ccccc23)cc(OC)c1OC	1.4	-7.1	0.5	0.5	2.0	.	.
Cc1ccc(N(CC(=O)NC(C)C)C(=O)CCC(=O)Nc2nccs2)c(C)c1	.	-6.1	.	-0.1	-0.1	.	.
Nc1ccc(S(=O)(=O)N2CCC(Cc3ccccc3)CC2)cc1	.	-10.8	.	2.5	3.8	.	.
Cc1nc(NC(=O)c2ccccc2O)sc1C	.	-6.1	.	1.2	1.2	.	.
